We go through 20 compounds from ChEMBL document CHEMBL1124004, “Inhibitors of cyclic AMP phosphodiesterase. 3. Synthesis and biological evaluation of pyrido and imidazolyl analogues of 1,2,3,5-tetrahydro-2-oxoimidazo[2,1-b]quinazoline” (J Med Chem, 1988).

For experiment [1], the species on record is Homo sapiens. Briefly: Inhibition of ADP induced platelet aggregation. The class given is functional. Put shortly: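 Human platelets with ADP as the aggregating stimulus. Each assay was run in triplicate at five inhibitor concentrations. The mean at each concentration was plotted and the IC50 was read graphically.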
The target of experiment [2] is T1, Phosphodiesterase 3 (Homo sapiens, UniProt Q14432+Q13370). Briefly: Inhibition of platelet cAMP phosphodiesterase.
The species entered for experiment [3] is Homo sapiens. Put plainly: Inhibition of ADP induced platelet aggregation; inactive. The class given is functional.
Experiment [4] deals with Canis familiaris. Briefly: Percent maximum increase in cardiac force in anesthetized dogs using isoproterenol as agonist; inactive at all doses up to 1000 ug/kg. The class given is functional, organism-based. The settings on record: Canis lupus familiaris; Heart. In outline: (§1)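 Instrumented, anesthetized dogs. Cardiac force rise from the test agent is expressed as a percent of the maximum cardiac force increase seen in the same animal with isoproterenol as agonist. N = number of experiments.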

Experiment [5] concerns Canis familiaris. Briefly: Percent maximum increase in cardiac force in anesthetized dogs using isoproterenol as agonist at 75 nmol/kg. The class given is functional, Canis lupus familiaris, Heart. In outline: as §1
The species named for experiment [6] is Canis familiaris. Put plainly: Dose at which 50% blood pressure decrease in dogs. The class given is functional. The settings on record: Canis lupus familiaris. Put shortly: (§2)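 Instrumented, anesthetized dogs. Cardiac force, heart rate and blood pressure response curves were plotted against dose. When n > 1, the mean at each dose level was plotted.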
For experiment [7], the species on record is Canis familiaris. Put plainly: Dose at which 50% heart rate increase in dogs. The class given is functional. The settings on record: Canis lupus familiaris. In outline:
as §2

The species named for experiment [8] is Canis familiaris. Briefly: Dose at which 50% maximal effect for cardiac force increase in dogs. Format: functional. The settings on record: Canis lupus familiaris, Heart. Put shortly:
as §2

Experiment [9] has as its system Canis familiaris. Put plainly: Percent maximum increase in cardiac force in anesthetized dogs using isoproterenol as agonist at 125 nmol/kg. Format: functional, Canis lupus familiaris, Heart. Put shortly:
as §1

Experiment [10] concerns the target T1, Phosphodiesterase 3. Put plainly: Inhibition of human platelet cAMP phosphodiesterase at 100 uM.
The subject of experiment [11] is Canis familiaris. Briefly: Percent maximum increase in cardiac force in anesthetized dogs using isoproterenol as agonist at 140 nmol/kg. Format: functional, Canis lupus familiaris, Heart. Put shortly:
as §1

The test system of experiment [12] is Canis familiaris. Briefly: Percent maximum increase in cardiac force in anesthetized dogs using isoproterenol as agonist at greater than 5000 nmol/kg. The class given is functional, Canis lupus familiaris, Heart.
The subject of experiment [13] is Canis familiaris. Briefly: Percent maximum increase in cardiac force in anesthetized dogs using isoproterenol as agonist at 185 nmol/kg. The class given is functional, Canis lupus familiaris, Heart. Put shortly:
as §1

The source made the active and inactive calls. No cut-off for these calls is given here.

Take `O=C1CN2Cc3ncccc3N=C2N1`: the IC50 was 25 µM in the experiment listed under Homo sapiens [1] and 30 µM at Phosphodiesterase 3 [2].
The corresponding values for `O=C1CN2Cc3cc(OCCCCCCn4ccnc4)ccc3N=C2N1` are 23 µM and 0.7 µM.
The corresponding values for `O=C1CN2Cc3cc(OCCn4ccnc4)ccc3N=C2N1` are 40 µM and 2 µM.
For the compound `O=C1CN=C(Nc2ccc(-n3ccnc3)cc2)N1`, the results for the IC50 result in the experiment listed under Homo sapiens [3] and against Phosphodiesterase 3 [2] were “Not Active” and 250 µM, respectively. Besides, the “Max CF response” value with Canis familiaris [4] is “inactive”.
The compound `Cc1c(Br)ccc2c1CN1C(=N2)NC(=O)C1C` (configuration not stated) returned an IC50 against Phosphodiesterase 3 [2] of 0.07 µM.
Take `CN(C(=O)CCCOc1ccc2c(c1)CN1CC(=O)NC1=N2)C1CCCCC1` [LIXAZINONE]: the “Max CF response” value in the experiment with Canis familiaris [5] is 71%. The values for the ED50 in the experiment filed under Canis familiaris [6], in the experiment filed under Canis familiaris [7] and in the experiment listed under Canis familiaris [8] were 0.05 µmol/kg, 0.03 µmol/kg and 0.02 µmol/kg, respectively.
Turning to `CC1CC(O)=NN=C1c1ccc(-n2ccnc2)cc1` (configuration not stated) [CI-930], the ED50 in the experiment filed under Canis familiaris [6], in the experiment listed under Canis familiaris [7] and in the experiment filed under Canis familiaris [8] was 0.1 µmol/kg in each case. Besides, in the experiment on Canis familiaris [9], the “Max CF response” value is given as 72%.
With `O=C1CN2Cc3cc(N4CCCCC4)ccc3N=C2N1`, the IC50 against Phosphodiesterase 3 [2] worked out at 0.15 µM.
Turning to `CCc1[nH]c(=O)[nH]c1C(=O)c1ccncc1` [PIROXIMONE], the inhibition at Phosphodiesterase 3 [10] came out at 40%. Also, the IC50 against Phosphodiesterase 3 [2] was more than 100 µM.
`O=C1CN2Cc3cc(OCc4ccccc4)ccc3N=C2N1` returned an IC50 against Phosphodiesterase 3 [2] of 0.56 µM.
As for `O=C1CN2Cc3ccncc3N=C2N1`, the IC50 in the experiment listed under Homo sapiens [1] and on Phosphodiesterase 3 [2] was 26 µM throughout.
As for `Cc1[nH]c(=O)c(C#N)cc1-c1ccncc1` [MILRINONE], the ED50 in the experiment filed under Canis familiaris [6] is 0.59 µmol/kg; in the experiment listed under Canis familiaris [7], 0.19 µmol/kg; in the experiment filed under Canis familiaris [8], 0.09 µmol/kg. The “Max CF response” value in the experiment with Canis familiaris [11] is reported as 65%.
As to `O=C1CN2Cc3ccccc3N=C2N1`, at Phosphodiesterase 3 [2], the IC50 is 8.8 µM.
As for `O=C1CN2Cc3cnccc3N=C2N1`, the IC50 in the experiment listed under Homo sapiens [1] turned out to be 46 µM; at Phosphodiesterase 3 [2], 18 µM. The “Max CF response” value in the experiment on Canis familiaris [12] came to 27%. The ED50 in the experiment listed under Canis familiaris [6] was more than 1 µmol/kg; in the experiment filed under Canis familiaris [7], more than 1 µmol/kg; in the experiment listed under Canis familiaris [8], 0.78 µmol/kg.
`C[C@@H]1C(=O)NC2=Nc3cccc(Cl)c3CN21` [QUAZINONE]: the IC50 at Phosphodiesterase 3 [2] was 0.24 µM.
For the compound `O=C1CN2Cc3cc(Cl)ccc3N=C2N1`, the IC50 at Phosphodiesterase 3 [2] came to 1.5 µM.
Consider `O=C1CN2Cc3cc(I)ccc3N=C2N1`, for which, at Phosphodiesterase 3 [2], the IC50 came out at 0.52 µM.
`O=C1CN2Cc3cc(-n4ccnc4)ccc3N=C2N1`: the IC50 came to 6 µM in the experiment listed under Homo sapiens [1] and 0.6 µM against Phosphodiesterase 3 [2]. Besides, the “Max CF response” value in the experiment with Canis familiaris [13] worked out at 63%. In addition, the ED50 amounted to 0.64 µmol/kg in the experiment filed under Canis familiaris [6], 0.22 µmol/kg in the experiment listed under Canis familiaris [7] and 0.18 µmol/kg in the experiment filed under Canis familiaris [8].
As to `O=C1CN2Cc3cccnc3N=C2N1`, the results for the IC50 in the experiment listed under Homo sapiens [1] and against Phosphodiesterase 3 [2] were 200 µM and 330 µM, respectively.
Turning to `O=C1CN2Cc3cc(O)ccc3N=C2N1`, the IC50 against Phosphodiesterase 3 [2] came out at 3.3 µM.
